Tests used:
[1] = system: isolated rat right atrium; test: Heart rate in isolated rat right atrium in vitro; settings: data not shown
HCN4 [2] = target: T1, HCN4 (Homo sapiens, UniProt Q9Y3Q4); test: Random screening of ~16,000 compounds for HCN4 blockade, IonWorks; format: cell-based; settings: six-pulse protocol; blockade traces, Fig. 3C
T1 sequence (Q9Y3Q4 1-1203): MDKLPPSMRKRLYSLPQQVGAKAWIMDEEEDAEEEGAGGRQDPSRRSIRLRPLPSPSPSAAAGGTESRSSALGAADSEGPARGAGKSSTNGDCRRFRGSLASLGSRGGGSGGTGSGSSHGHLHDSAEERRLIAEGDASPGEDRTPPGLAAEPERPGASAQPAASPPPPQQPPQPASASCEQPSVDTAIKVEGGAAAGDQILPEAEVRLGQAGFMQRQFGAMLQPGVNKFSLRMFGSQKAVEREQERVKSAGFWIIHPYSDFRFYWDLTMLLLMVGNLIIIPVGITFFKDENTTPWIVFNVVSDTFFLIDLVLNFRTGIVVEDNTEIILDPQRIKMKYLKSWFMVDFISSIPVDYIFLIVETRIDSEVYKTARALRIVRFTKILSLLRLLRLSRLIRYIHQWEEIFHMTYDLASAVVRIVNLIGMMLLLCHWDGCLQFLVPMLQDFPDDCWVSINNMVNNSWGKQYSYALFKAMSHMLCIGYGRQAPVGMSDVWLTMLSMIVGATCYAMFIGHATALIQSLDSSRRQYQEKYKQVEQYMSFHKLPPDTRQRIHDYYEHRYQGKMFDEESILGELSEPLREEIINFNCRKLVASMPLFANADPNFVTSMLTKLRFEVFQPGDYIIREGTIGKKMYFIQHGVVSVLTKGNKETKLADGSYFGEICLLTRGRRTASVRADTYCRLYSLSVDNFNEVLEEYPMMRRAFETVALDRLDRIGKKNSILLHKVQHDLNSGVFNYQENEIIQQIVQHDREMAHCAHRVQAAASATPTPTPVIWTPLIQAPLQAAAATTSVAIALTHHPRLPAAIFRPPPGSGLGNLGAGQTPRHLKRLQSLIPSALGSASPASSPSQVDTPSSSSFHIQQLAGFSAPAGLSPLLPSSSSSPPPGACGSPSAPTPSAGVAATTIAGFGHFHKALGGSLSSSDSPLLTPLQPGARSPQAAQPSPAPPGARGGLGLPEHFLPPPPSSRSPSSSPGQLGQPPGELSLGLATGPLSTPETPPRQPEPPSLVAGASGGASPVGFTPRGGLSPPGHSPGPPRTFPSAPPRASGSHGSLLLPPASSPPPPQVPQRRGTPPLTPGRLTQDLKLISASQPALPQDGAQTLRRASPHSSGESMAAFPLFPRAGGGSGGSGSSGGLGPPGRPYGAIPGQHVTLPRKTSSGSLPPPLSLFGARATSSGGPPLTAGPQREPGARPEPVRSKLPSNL
In short: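 Human HCN4 (Thr110Ser) stably expressed in CHO-K1 cells, grown at 37 °C, then held at 30 °C for 2−8 days before recording. Perforated-patch (amphotericin B) IonWorks recording, SH mode then PPC mode. Held at −30 mV with a +10 mV leak prepulse, then six hyperpolarizing pulses. Test compound at 30 μM, DMSO 0.3% per well. Current at end of last pulse read before and 5−10 min after addition; percent inhibition from post/pre ratio.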

HCN4 [3] = target: T1, HCN4; format: cell-based; settings: six repetitive hyperpolarization pulses, Fig. 2A,B

| Molecule | Effect on heart rate in isolated rat right atrium [1] | Use dependence of HCN4 blockade over six pulses (HCN4 [2]) | Use dependence of HCN4 blockade according to pulse number (HCN4 [3]) |
| --- | --- | --- | --- |
| O=C(c1ccc(-n2cccn2)nc1)N1CCN2C(=O)OC(c3ccccc3)(c3ccccc3)[C@H]2C1 [T-788, (8aR)-1,1-diphenyl-7-[6-(1H-pyrazol-1-yl)pyridine-3-carbonyl]hexahydro-3H-[1,3]oxazolo[3,4-a]pyrazin-3-one] | reduced heart rate | almost the same blockade or even a decreasing blockade over six pulses | – |
| FC(F)(F)c1cccc(-c2ccc3c(c2)CNCC3)c1 [T-524, 7-[3-(trifluoromethyl)phenyl]-1,2,3,4-tetrahydroisoquinoline] | reduced heart rate | almost the same blockade or even a decreasing blockade over six pulses | – |
| COc1cc(Cl)c(S(=O)(=O)N[C@@H](C)C(=O)N2CCC(N3CCCCC3)CC2)cc1Cl [T-478, N-[(2S)-1-([1,4′-bipiperidin]-1′-yl)-1-oxopropan-2-yl]-2,5-dichloro-4-methoxybenzene-1-sulfonamide] | reduced heart rate | use-dependent blockade | – |
| ZD7288 [reference compound] | – | almost the same blockade or even a decreasing blockade over six pulses | – |
| COc1cc2c(cc1OC)CC(=O)N(CCCN(C)C[C@H]1Cc3cc(OC)c(OC)cc31)CC2 [Ivabradine] | – | – | use-dependent blockade |
